ChEMBL document CHEMBL1629494, “New amino acid esters of salicylanilides active against MDR-TB and other microbes” (Eur J Med Chem, 2010)
≈ marks a conversion by molar mass, not a printed value.

Tests used:
Type in all cases: functional
[1] = Selectivity index, ratio of IC50 for human PBMC to MIC for multidrug-resistant Mycobacterium tuberculosis 357/2005
In short: (§1)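 SI = PBMC IC50 (MTT cytotoxicity) divided by the MIC against the named M. tuberculosis strain. MIC taken after 14 days of incubation at 37 °C by the micromethod.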

[2] = Selectivity index, ratio of IC50 for human PBMC to MIC for multidrug-resistant Mycobacterium tuberculosis 53/2009; in short: as §1
[3] = Selectivity index, ratio of IC50 for human PBMC to MIC for multidrug-resistant Mycobacterium tuberculosis 362/1998; in short: as §1
[4] = Selectivity index, ratio of IC50 for human PBMC to MIC for multidrug-resistant Mycobacterium tuberculosis 9449/2007; in short: as §1
[5] = test system: Mycobacterium tuberculosis; experiment: Antimycobacterial activity against multidrug-resistant Mycobacterium tuberculosis 357/2005 after 14 days by micromethod; conditions: 357/2005, 336 h
In short: (§2)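 Clinical MDR/XDR M. tuberculosis strains, all resistant to INH, RIF, rifabutine and streptomycin, some with further resistances. Tested by the MIC micromethod across a concentration series descending from 1000.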

[6] = test system: Mycobacterium tuberculosis; experiment: Antimycobacterial activity against multidrug-resistant Mycobacterium tuberculosis 357/2005 after 21 days by micromethod; conditions: 357/2005, 504 h; in short: as §2
[7] = test system: Mycobacterium tuberculosis; experiment: Antimycobacterial activity against multidrug-resistant Mycobacterium tuberculosis 53/2009 after 14 days by micromethod; conditions: 53/2009, 336 h; in short: as §2
[8] = test system: Mycobacterium tuberculosis; experiment: Antimycobacterial activity against multidrug-resistant Mycobacterium tuberculosis 53/2009 after 21 days by micromethod; conditions: 53/2009, 504 h
In short: (§3)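 MDR M. tuberculosis strains, all resistant to INH, RIF, rifabutine and streptomycin (9449/2007 to these four). Micromethod with compounds added as DMSO solutions in a twofold series from 1000 μmol/L downward; lowest level used 1 μmol/L. Incubated at 37 °C and read at 14 and 21 days; MIC is the lowest concentration giving growth inhibition.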

[9] = test system: Mycobacterium tuberculosis; experiment: Antimycobacterial activity against extensively drug resistant Mycobacterium tuberculosis Praha 1 after 14 days by micromethod; conditions: Praha 1, 336 h; in short: as §2
[10] = test system: Mycobacterium tuberculosis; experiment: Antimycobacterial activity against extensively drug resistant Mycobacterium tuberculosis Praha 1 after 21 days by micromethod; conditions: Praha 1, 504 h; in short: as §2
[11] = test system: Mycobacterium tuberculosis; experiment: Antimycobacterial activity against extensively drug resistant Mycobacterium tuberculosis Praha 131 after 14 days by micromethod; conditions: Praha 131, 336 h; in short: as §2
[12] = test system: Mycobacterium tuberculosis; experiment: Antimycobacterial activity against extensively drug resistant Mycobacterium tuberculosis Praha 131 after 21 days by micromethod; conditions: Praha 131, 504 h; in short: as §2
[13] = test system: Mycobacterium tuberculosis; experiment: Antimycobacterial activity against multidrug-resistant Mycobacterium tuberculosis 362/1998 after 14 days by micromethod; conditions: 362/199, 336 h; in short: as §2
[14] = test system: Mycobacterium tuberculosis; experiment: Antimycobacterial activity against multidrug-resistant Mycobacterium tuberculosis 362/1998 after 21 days by micromethod; conditions: 362/1998, 504 h; in short: as §2
[15] = test system: Mycobacterium tuberculosis; experiment: Antimycobacterial activity against multidrug-resistant Mycobacterium tuberculosis 9449/2007 after 14 days by micromethod; conditions: 9449/2007, 336 h; in short: as §3
[16] = test system: Mycobacterium tuberculosis; experiment: Antimycobacterial activity against multidrug-resistant Mycobacterium tuberculosis 9449/2007 after 21 days by micromethod; conditions: 9449/2007, 504 h; in short: as §3

Row | Compound | Selectivity Index [1] | Selectivity Index [2] | Selectivity Index [3] | Selectivity Index [4] | MIC [5] [µM] | MIC [6] [µM] | MIC [7] [µM] | MIC [8] [µM] | MIC [9] [µM] | MIC [10] [µM] | MIC [11] [µM] | MIC [12] [µM] | MIC [13] [µM] | MIC [14] [µM] | MIC [15] [µM] | MIC [16] [µM]
1 | CC(=O)N[C@@H](Cc1ccccc1)C(=O)Oc1ccc(Cl)cc1C(=O)Nc1ccc(Cl)c(Cl)c1 | 22 | 22 | 22 | 22 | 2 (≈ 1.01 µg/mL) | 2 (≈ 1.01 µg/mL) | 1 (≈ 0.506 µg/mL) | 2 (≈ 1.01 µg/mL) | 1 (≈ 0.506 µg/mL) | 2 (≈ 1.01 µg/mL) | 2 (≈ 1.01 µg/mL) | 2 (≈ 1.01 µg/mL) | 1 (≈ 0.506 µg/mL) | 2 (≈ 1.01 µg/mL) | 2 (≈ 1.01 µg/mL) | 4 (≈ 2.02 µg/mL)
2 | CC(=O)N[C@@H](Cc1ccccc1)C(=O)Oc1ccc(Cl)cc1C(=O)Nc1ccc(C(F)(F)F)cc1 | 6.1 | 6.1 | 6.1 | 6.1 | 1 (≈ 0.505 µg/mL) | 2 (≈ 1.01 µg/mL) | 1 (≈ 0.505 µg/mL) | 1 (≈ 0.505 µg/mL) | 1 (≈ 0.505 µg/mL) | 2 (≈ 1.01 µg/mL) | 1 (≈ 0.505 µg/mL) | 2 (≈ 1.01 µg/mL) | 1 (≈ 0.505 µg/mL) | 1 (≈ 0.505 µg/mL) | 2 (≈ 1.01 µg/mL) | 2 (≈ 1.01 µg/mL)
3 | CC(=O)N[C@@H](Cc1ccccc1)C(=O)Oc1ccc(Br)cc1C(=O)Nc1ccc(C(F)(F)F)cc1 | 24.1 | 24.1 | 24.1 | 24.1 | 2 (≈ 1.1 µg/mL) | 2 (≈ 1.1 µg/mL) | 1 (≈ 0.549 µg/mL) | 2 (≈ 1.1 µg/mL) | 1 (≈ 0.549 µg/mL) | 2 (≈ 1.1 µg/mL) | 2 (≈ 1.1 µg/mL) | 2 (≈ 1.1 µg/mL) | 1 (≈ 0.549 µg/mL) | 1 (≈ 0.549 µg/mL) | 1 (≈ 0.549 µg/mL) | 2 (≈ 1.1 µg/mL)
4 | NNC(=O)c1ccncc1 [ISONIAZID] | – | – | – | – | 14.6 (≈ 2 µg/mL) | 14.6 (≈ 2 µg/mL) | 14.6 (≈ 2 µg/mL) | 14.6 (≈ 2 µg/mL) | 14.6 (≈ 2 µg/mL) | 14.6 (≈ 2 µg/mL) | 14.6 (≈ 2 µg/mL) | 14.6 (≈ 2 µg/mL) | 14.6 (≈ 2 µg/mL) | 14.6 (≈ 2 µg/mL) | 58.3 (≈ 8 µg/mL) | 58.3 (≈ 8 µg/mL)
